Results gathered from unrelated publications.
Protocols differ between the studies behind these lines.
BRAF V600E: Serine/threonine-protein kinase B-raf (BRAF, Homo sapiens, UniProt P15056, V600E)
BRAF: Serine/threonine-protein kinase B-raf (BRAF, Homo sapiens, UniProt P15056)

| SMILES | target | test | conditions | remaining binding |
| --- | --- | --- | --- | --- |
| C=CC(=O)N1CCC(C(=O)NCC(=O)N2CCN(c3nc(-c4cnc(N)nc4C(F)F)nc(N4CCOCC4)n3)CC2)CC1 | BRAF V600E | binding, competition with immobilised ligand | 1 µM | 89% |
| NS(=O)(=O)c1cc(NC(=O)C2(c3ccccc3Cl)CC2)ccc1Oc1cccc(Cl)c1 | BRAF | cell-free assay, competition with immobilised ligand | 1 µM | 71% |
| C[C@H]1CCN(c2nccc(-c3cnn4ncccc34)n2)C1 | BRAF V600E | binding | 1 µM | 93% |
| CCN1CCN(Cc2ccc(C(=O)Nc3ccc(C)c(Oc4ccc5c(c4)CC(=O)N5)c3)cc2C(F)(F)F)CC1 | BRAF V600E | binding, competition with immobilised ligand | 1 µM | 28% |
| F[C@@H]1CCN(c2nccc(-c3cnn4ncccc34)n2)C1 | BRAF V600E | binding | 1 µM | 100% |
| C[C@@H]1CN(c2ccc3ncc(-c4ccc5[nH]nc(C6CC6)c5c4)n3n2)C[C@H](C)O1 | BRAF | binding, competition with immobilised ligand | 0.5 µM | 100% |
| Cc1cnc(Nc2ccc(C(=O)N3CCC(N4CCCC4)CC3)cc2)nc1-c1cc2ccccc2s1 | BRAF | binding, competition with immobilised ligand | 1 µM | 46% |
| CN(CCCC(F)(F)F)c1nccc(-c2cnn3ncccc23)n1 | BRAF V600E | binding | 1 µM | 100% |
| CCC(=N\O)/C(C)=C/c1ccc(F)cc1 | BRAF V600E | cell-free assay, competition with immobilised ligand | 1 µM | 77% |
| N#Cc1ccccc1CSc1nnc2c(n1)[nH]c1ccccc12 | BRAF | binding, competition with immobilised ligand | 10 µM | 94% |
| Cc1cc(-n2nc(Cc3cc(F)cc(C(F)(F)F)c3)nc2C)ccc1C(N)=O | BRAF | cell-free assay, competition with immobilised ligand | 1 µM | 86% |
| N[C@H]1CCN(c2nccc(-c3cnn4ncccc34)n2)C1 | BRAF | binding | 1 µM | 84% |
| CN([C@@H]1CCc2c(CC(=O)O)c3cc(S(C)(=O)=O)ccc3n2C1)S(=O)(=O)c1ccc(F)cc1 | BRAF | cell-free assay, competition with immobilised ligand | 1 µM | 98% |
| Nc1ncc2c(n1)-c1c([nH]c3ccc(C#CC4CC4)cc13)CCCC2 | BRAF V600E | binding, competition with immobilised ligand | 1 µM | 88% |
| C[C@@H](c1ccc(-n2cnc3c(N)ncnc32)cc1)N1CCc2nn(C)c(Cc3ccccc3)c2C1=O | BRAF V600E | binding, competition with immobilised ligand | 0.1 µM | 76% |
| O=C(Nc1c[nH]nc1C(=O)NC1CCNCC1)c1cc(F)cc(F)c1 | BRAF | binding, competition with immobilised ligand | 1 µM | 100% |
| Cc1nc(Cc2cccc(C(F)(F)F)c2)sc1-c1ccc(C(N)=O)nc1 | BRAF | cell-free assay, competition with immobilised ligand | 1 µM | 73% |
| O=C(NCCCN1CCOCC1)c1ccc(Nc2ncc(Cl)c(-c3ccc(Cl)s3)n2)cc1 | BRAF V600E | binding, competition with immobilised ligand | 1 µM | 92% |

| SMILES | target | test | conditions | remaining binding |
| --- | --- | --- | --- | --- |
| COc1ccnn2ncc(-c3ccnc(N(C)C)n3)c12 | BRAF | binding | 1 µM | 48% |
| COc1ncc2cc3ccccc3nc2c1C#N | BRAF V600E | cell-free assay, competition with immobilised ligand | 5 µM | 100% |
| COc1cc(-c2cn(C3CCc4ccccc4N(CC(F)(F)F)C3=O)nn2)ccc1-n1ccc(C)n1 (stereo not drawn) | BRAF | cell-free assay, competition with immobilised ligand | 1 µM | 100% |
| CN(C)c1nccc(-c2cnn3ncccc23)n1 | BRAF V600E | binding | 1 µM | 69% |
| COc1ccc2cc(OCC3(C(=O)O)CN(C(=O)c4ccc(F)cc4)C3)ccc2c1 | BRAF V600E | cell-free assay, competition with immobilised ligand | 1 µM | 100% |
| c1cncc(-c2cccc(Nc3nccc(NC4CCCCC4)n3)c2)c1 | BRAF | binding, competition with immobilised ligand | 10 µM | 69% |
| CN1CCN(c2ccc(Nc3nccc(-c4cccc([N+](=O)[O-])c4)n3)cc2C(F)(F)F)CC1 | BRAF V600E | binding | 10 µM | 3.8% |
| COc1cnc(Nc2cccc(S(N)(=O)=O)c2)nc1N1CCN(c2ccccc2)C(=O)C1 | BRAF V600E | binding, competition with immobilised ligand | 1 µM | 84% |
| O=C(NCC1CCOCC1)c1n[nH]cc1NC(=O)c1c(F)cccc1F | BRAF V600E | binding, competition with immobilised ligand | 1 µM | 100% |
| c1cnn2ncc(-c3ccnc(N4CCC45COC5)n3)c2c1 | BRAF V600E | binding | 1 µM | 63% |
| O=C(c1ccc(Nc2nccc(-c3cc4ccccc4s3)n2)cc1)N1CCC(N2CCCC2)CC1 | BRAF V600E | binding, competition with immobilised ligand | 1 µM | 21% |
| Cc1nccc(COC(=O)N2C[C@@H]3[C@@H](CNC(=O)c4ccc5[nH]nnc5c4)[C@@H]3C2)n1 | BRAF V600E | cell-free assay, competition with immobilised ligand | 1 µM | 100% |
| O=C(NCCCN1CCOCC1)c1ccc(Nc2nccc(-c3cc4ccccc4s3)n2)cc1 | BRAF | binding, competition with immobilised ligand | 1 µM | 77% |
| FC(F)(F)Oc1cccc(-c2cnc3ccc(-c4ccncc4)nn23)c1 | BRAF | cell-free assay, competition with immobilised ligand | 5 µM | 32% |
| O=C(c1ccc(Nc2ncc(Cl)c(-c3ccc(Cl)s3)n2)cc1)N1CCC(N2CCCC2)CC1 | BRAF V600E | binding, competition with immobilised ligand | 1 µM | 37% |
| CN(C)c1nccc(-c2cnc3ncccn23)n1 | BRAF | binding | 1 µM | 89% |
| O=C(c1ccc(Nc2ncc(Cl)c(-c3cc4ccccc4s3)n2)cc1)N1CCC(N2CCCC2)CC1 | BRAF | binding, competition with immobilised ligand | 1 µM | 64% |
| CNC(=O)[C@@H]1CC[C@@H](n2c(-c3ccc4cnccc4c3)nc3ccc(C(=O)NCc4cccc(C(N)=O)c4)cc32)C1 | BRAF | binding, competition with immobilised ligand | 1 µM | 100% |
